According to ChEMBL document CHEMBL4145447, “4-arylamidobenzyl substituted 5-bromomethylene-2(5H)-furanones for chronic bacterial infection” (Eur J Med Chem, 2018):

How the values were obtained:
[1] = biological target: T1, Anthranilate--CoA ligase (Pseudomonas aeruginosa (strain ATCC 15692 / DSM 22644 / CIP 104116 /JCM 14847 / LMG 12228 / 1C / PRS 101 / PAO1)) (UniProt Q9I4X3); assay: Inhibition of Pseudomonas aeruginosa PAO1 GFP-fused quorum sensing pqsA at 10 uM measured every 15 mins up to 12 hrs by GFP reporter gene assay relative to control
T1 sequence (whole entry): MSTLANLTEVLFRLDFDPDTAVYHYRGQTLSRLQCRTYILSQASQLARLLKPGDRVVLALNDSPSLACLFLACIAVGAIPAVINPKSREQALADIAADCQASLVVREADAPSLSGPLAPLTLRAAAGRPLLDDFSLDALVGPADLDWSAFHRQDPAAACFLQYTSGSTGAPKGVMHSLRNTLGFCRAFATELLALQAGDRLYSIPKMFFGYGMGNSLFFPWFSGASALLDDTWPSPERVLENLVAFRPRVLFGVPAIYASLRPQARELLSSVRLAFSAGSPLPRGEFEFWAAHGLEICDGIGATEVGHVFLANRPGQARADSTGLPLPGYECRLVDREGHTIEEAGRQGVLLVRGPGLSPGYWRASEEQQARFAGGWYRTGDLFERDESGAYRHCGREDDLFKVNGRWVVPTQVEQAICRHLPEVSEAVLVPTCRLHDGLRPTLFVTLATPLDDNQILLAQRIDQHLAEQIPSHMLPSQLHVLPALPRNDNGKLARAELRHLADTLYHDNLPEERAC
Method in brief: (§1)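 GFP reporter strains of P. aeruginosa PAO1 (lasB-, rhlA- or pqsA-promoter fused to unstable gfp(ASV)) grown overnight in LB at 37 °C, 200 rpm, 18 h, then diluted 1:100. Culture mixed 1:1 with compound diluted in LB from 10 mM DMSO stock (0.1% DMSO final). Fluorescence (ex 485/em 528 nm) read every 15 min at 37 °C for ≥12 h.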

[2] = system: Pseudomonas aeruginosa PAO1; assay: Inhibition of Pseudomonas aeruginosa PAO1 GFP-fused quorum sensing rhlA at 10 uM measured every 15 mins up to 12 hrs by GFP reporter gene assay relative to control; method in brief: as §1
[3] = biological target: Elastase (Pseudomonas aeruginosa (strain ATCC 15692 / PAO1 / 1C / PRS 101 / LMG12228)) (UniProt P14756); assay: Inhibition of Pseudomonas aeruginosa PAO1 GFP-fused quorum sensing lasB at 10 uM measured every 15 mins up to 12 hrs by GFP reporter gene assay relative to control; method in brief: as §1
Elastase (Pseudomonas aeruginosa (strain ATCC 15692 / PAO1 / 1C / PRS 101 / LMG12228)), sequence (P14756 198-498 limits assumed): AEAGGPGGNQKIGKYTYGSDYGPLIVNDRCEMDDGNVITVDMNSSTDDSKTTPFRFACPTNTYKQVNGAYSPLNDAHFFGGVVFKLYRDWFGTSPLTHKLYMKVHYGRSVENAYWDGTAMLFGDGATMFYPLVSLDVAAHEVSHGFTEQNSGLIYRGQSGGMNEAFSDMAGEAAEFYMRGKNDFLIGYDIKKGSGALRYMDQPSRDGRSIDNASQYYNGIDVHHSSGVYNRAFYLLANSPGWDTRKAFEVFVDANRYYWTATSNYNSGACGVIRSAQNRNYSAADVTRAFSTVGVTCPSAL

[4] = system: RAW264.7; assay: Anti-inflammatory activity in mouse RAW264.7 cells assessed as inhibition of LPS-induced NO production at 10 uM preincubated for 2 hrs followed by LPS stimulation and measured after 48 hrs by Griess method relative to control; format: functional
Method in brief: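 RAW264.7 cells seeded at 5 × 10^4/well and cultured 18 h, then given 10 µM compound plus LPS 100 ng/mL for 48 h at 37 °C. Supernatant mixed 1:1 with Griess reagent (1% sulfanilamide, 0.1% naphthylethylenediamine in 5% phosphoric acid) for 10 min; nitrite read at OD540.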

[5] = system: RAW264.7; assay: Anti-inflammatory activity in mouse RAW264.7 cells assessed as inhibition of LPS-induced IL-6 production by measuring […] level at 10 uM preincubated for 2 hrs followed by LPS stimulation and measured after 6 hrs by ELISA (reference value: 94.6 +/- 5.9 pg/ml); format: functional
[6] = system: RAW264.7; assay: Anti-inflammatory activity in mouse RAW264.7 cells assessed as inhibition of LPS-induced IL-6 production by measuring […] level at 10 uM preincubated for 2 hrs followed by LPS stimulation and measured after 12 hrs by ELISA (reference value: 175.2 +/- 10.2 pg/ml); format: functional
[7] = system: RAW264.7; assay: Anti-inflammatory activity in mouse RAW264.7 cells assessed as inhibition of LPS-induced TNF-alpha production by measuring TNF-alpha level at 10 uM preincubated for 2 hrs followed by LPS stimulation and measured after 12 hrs by ELISA (reference value: 21561.3 +/- 857 pg/ml); format: functional
[8] = system: RAW264.7; assay: Anti-inflammatory activity in mouse RAW264.7 cells assessed as inhibition of LPS-induced TNF-alpha production by measuring TNF-alpha level at 10 uM preincubated for 2 hrs followed by LPS stimulation and measured after 6 hrs by ELISA (reference value: 11922 +/- 628.4 pg/ml); format: functional
[9] = system: RAW264.7; assay: Anti-inflammatory activity in mouse RAW264.7 cells assessed as inhibition of LPS-induced TNF-alpha production by measuring TNF-alpha level at 10 uM preincubated for 2 hrs followed by LPS stimulation and measured after 24 hrs by ELISA (reference value: 24216 +/- 498.7 pg/ml); format: functional
[10] = system: RAW264.7; assay: Anti-inflammatory activity in mouse RAW264.7 cells assessed as inhibition of LPS-induced IL-6 production by measuring IL-6 level at 10 uM preincubated for 2 hrs followed by LPS stimulation and measured after 24 hrs by ELISA (reference value: 407.6 +/- 16.7 pg/ml)
[11] = Cytotoxicity against mouse RAW264.7 cells assessed as cell viability at 5 uM after 48 hrs by MTT assay relative to control; format: cell-based; settings: read-out: Activity
Method in brief: (§2)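 MTT viability: RAW264.7 cells (4 × 10^4/well) in DMEM + 10% FBS exposed to compounds diluted in DMEM for 48 h. MTT 0.5 mg/mL added for 4 h in the dark, formazan dissolved in DMSO, read at 570 nm. Viability = treated/medium-only control × 100; three independent experiments.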

[12] = system: Mus musculus; assay: Anti-inflammatory activity in LPS-induced sepsis shock mouse model assessed as survival rate at 1 mg/kg, iv pretreated daily for 5 days followed LPS treatment on day 5 at 1 hr post last dose and measured after 7 days relative to control; format: functional
Method in brief: (§3)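 Male SPF mice, randomly grouped, dosed i.v. with compound dissolved in DMSO and diluted in physiological saline; vehicle group given a similar volume. LPS was injected on day 5, 1 h after the last administration. Survival was recorded every 12 h for 7 days after LPS, with 11 animals per group per figure legend.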

[13] = system: Mus musculus; assay: Anti-inflammatory activity in LPS-induced sepsis shock mouse model assessed as survival rate at 20 mg/kg, iv pretreated daily for 5 days followed LPS treatment on day 5 at 1 hr post last dose and measured after 7 days relative to control; format: functional; method in brief: as §3
[14] = Cytotoxicity against mouse RAW264.7 cells assessed as cell viability at 10 uM after 48 hrs by MTT assay relative to control; format: cell-based; settings: read-out: Activity; method in brief: as §2

| inhibition [1] [%] | inhibition [2] [%] | inhibition [3] [%] | Structure (SMILES) | inhibition at 10 µM [4] [%] | further results |
| --- | --- | --- | --- | --- | --- |
| 24.3 | 10.6 | 12.2 | COc1ccc(C=CC(=O)Nc2ccc(CC3=CC(=O)O/C3=C/Br)cc2)cc1 | 61 |  |
| 20.3 | 5.57 | 8.53 | COc1cc(CC(=O)Nc2ccc(CC3=CC(=O)OC3=CBr)cc2)cc(OC)c1OC | 34.3 |  |
| 29.8 | 18.2 | 19 | Cc1ccc(CC(=O)Nc2ccc(CC3=CC(=O)OC3=CBr)cc2)cc1 | 29.4 |  |
| 16.2 | 18.1 | 9.48 | O=C(/C=C/c1ccccc1)Nc1ccc(CC2=CC(=O)OC2=C(Br)Br)cc1 | 54.4 |  |
| 20.6 | 13.8 | 11.8 | COc1ccc(CC(=O)Nc2ccc(CC3=CC(=O)OC3=C(Br)Br)cc2)cc1 | 25.2 |  |
| 21.9 | 12.9 | 5.03 | COc1ccc(/C=C/C(=O)Nc2ccc(CC3=CC(=O)OC3=C(Br)Br)cc2)cc1 | 44.3 |  |
|  |  |  | COc1ccc2c(c1)c(CC(=O)O)c(C)n2C(=O)c1ccc(Cl)cc1 [INDOMETHACIN] | 29.4 | Activity [5]: 59.6 pg/mL; Activity [6]: 120.7 pg/mL; Activity [7]: 19664 pg/mL; Activity [8]: 10850 pg/mL; Activity [9]: 20772 pg/mL; Activity [10]: 286.6 pg/mL |
| 20.6 | 15.2 | 14.9 | O=C(CCc1ccccc1)Nc1ccc(CC2=CC(=O)OC2=CBr)cc1 | 64.8 |  |
| 24.8 | 19.2 | 19.2 | O=C(Cc1ccccc1)Nc1ccc(CC2=CC(=O)OC2=C(Br)Br)cc1 | 44.1 |  |
| 19.3 | 19.2 | 19.1 | O=C(Cc1c(Cl)cccc1Cl)Nc1ccc(CC2=CC(=O)OC2=C(Br)Br)cc1 | 53.5 |  |
| 28.2 | 20.2 | 21.2 | O=C1C=C(Cc2ccc(NC(=O)c3ccccc3)cc2)C(=C(Br)Br)O1 | 30.3 |  |
| 27.9 | 20 | 10.4 | O=C(Cc1ccc(Br)cc1)Nc1ccc(CC2=CC(=O)OC2=C(Br)Br)cc1 | 50.7 |  |
| 19.5 | 7.66 | 9.79 | COc1cc(CC(=O)Nc2ccc(CC3=CC(=O)OC3=C(Br)Br)cc2)cc(OC)c1OC | 21.2 |  |
| 34.6 | 23.6 | 22.9 | O=C1C=C(Cc2ccc(NC(=O)c3ccco3)cc2)C(=C(Br)Br)O1 | 44.5 |  |
| 20 | 15.9 | 9.49 | O=C(Cc1ccc(F)cc1)Nc1ccc(CC2=CC(=O)OC2=C(Br)Br)cc1 | 59.2 |  |
|  |  |  | O=C(Nc1ccccc1)c1cc([N+](=O)[O-])ccc1Cl |  | viability at 48 h, 5 µM [11]: 99.1% |
| 40.8 | 17.2 | 24.9 | O=C(Cc1ccc(Br)cc1)Nc1ccc(CC2=CC(=O)OC2=CBr)cc1 | 64.9 |  |
| 26.4 | 11.8 | 14.8 | COc1ccc(CC(=O)Nc2ccc(CC3=CC(=O)OC3=CBr)cc2)cc1 | 39.3 |  |
| 24.5 | 16.4 | 14.2 | Cc1ccc(CC(=O)Nc2ccc(CC3=CC(=O)OC3=C(Br)Br)cc2)cc1 | 19 |  |
| 34.5 | 17.2 | 16.1 | O=C1C=C(Cc2ccc(NC(=O)c3ccccc3)cc2)C(=CBr)O1 | 46.2 |  |
| 25.8 | 17.3 | 18 | O=C(Cc1ccccc1)Nc1ccc(CC2=CC(=O)OC2=CBr)cc1 | 59.5 |  |
| 20.4 | 13.6 | 17.3 | O=C1C=C(Cc2ccc(NC(=O)c3ccco3)cc2)C(=CBr)O1 | 59.9 |  |
| 26.4 | 19.6 | 20 | O=C1C=C(Cc2ccc(NC(=O)c3cccs3)cc2)C(=C(Br)Br)O1 | 39.9 |  |
| 20.3 | 23.9 | 10.2 | O=C1C=C(Cc2ccc(NC(=O)c3cccs3)cc2)C(=CBr)O1 | 54.2 |  |
| 20.2 | 24 | 21.4 | O=C1C=C(Br)/C(=C/Br)O1 |  |  |
| 22.9 | 19.5 | 11 | O=C(CCc1ccccc1)Nc1ccc(CC2=CC(=O)OC2=C(Br)Br)cc1 | 48.1 |  |
| 17.6 | 15.2 | 16.9 | O=C(Cc1c(Cl)cccc1Cl)Nc1ccc(CC2=CC(=O)OC2=CBr)cc1 | 66.6 |  |

| Structure (SMILES) | inhibition [1] [%] | inhibition [2] [%] | inhibition [3] [%] | inhibition at 10 µM [4] [%] | further results |
| --- | --- | --- | --- | --- | --- |
| CN(CCOc1ccc(CC2SC(=O)NC2=O)cc1)c1ccccn1 (stereo not given) [ROSIGLITAZONE] | 9.19 | 15.5 | 7.43 | 16.6 | Activity [5]: 64.8 pg/mL; Activity [6]: 140 pg/mL; Activity [7]: 20616 pg/mL; Activity [8]: 11311.3 pg/mL; survival at 1 mg/kg [12]: 36.5%; survival at 20 mg/kg [13]: 45.5%; viability at 48 h, 10 µM [14]: 99%; Activity [9]: 22226 pg/mL; Activity [10]: 345.6 pg/mL |
